Columns and labels:
Aspergillus niger [1] = assay: Antifungal activity against Aspergillus niger using 1 x 10^5 spore/100 uL after 72 hrs by microdilution method; assay type: functional
Aspergillus flavus [2] = assay: Antifungal activity against Aspergillus flavus using 1 x 10^5 spore/100 uL after 72 hrs by microdilution method; assay type: functional
Aspergillus fumigatus [3] = assay: Antifungal activity against Aspergillus fumigatus using 1 x 10^5 spore/100 uL after 72 hrs by microdilution method; assay type: functional
Trichoderma viride [4] = assay: Antifungal activity against Trichoderma viride using 1 x 10^5 spore/100 uL after 72 hrs by microdilution method; assay type: functional
[5] = Antifungal activity against Trichoderma reesei using 1 x 10^5 spore/100 uL after 72 hrs by microdilution method; assay type: functional
How it was run: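 Spores washed from malt agar cultures with sterile 0.85% saline plus 0.1% Tween 80, adjusted to about 1.0×10^5 per 100 µl well. Compounds from a 1 mg/ml DMSO stock were serially diluted in malt broth with inoculum in 96-well plates and incubated 72 h at 28 °C. MIC is the lowest concentration with no visible growth under a binocular microscope. DMSO served as negative control.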

Curvularia australiensis [6] = assay: Antifungal activity against Drechslera australiensis using 1 x 10^5 spore/100 uL after 72 hrs by microdilution method; assay type: functional
Aspergillus niger [7] = assay: Antifungal activity against Aspergillus niger using 1 x 10^5 spore/100 uL assessed as 99.5% fungal killing of original inoculum after 72 hrs by microdilution method; assay type: functional
Aspergillus flavus [8] = assay: Antifungal activity against Aspergillus flavus using 1 x 10^5 spore/100 uL assessed as 99.5% fungal killing of original inoculum after 72 hrs by microdilution method; assay type: functional
Aspergillus fumigatus [9] = assay: Antifungal activity against Aspergillus fumigatus using 1 x 10^5 spore/100 uL assessed as 99.5% fungal killing of original inoculum after 72 hrs by microdilution method; assay type: functional
Trichoderma viride [10] = assay: Antifungal activity against Trichoderma viride using 1 x 10^5 spore/100 uL assessed as 99.5% fungal killing of original inoculum after 72 hrs by microdilution method; assay type: functional
[11] = Antifungal activity against Trichoderma reesei using 1 x 10^5 spore/100 uL assessed as 99.5% fungal killing of original inoculum after 72 hrs by microdilution method; assay type: functional
Curvularia australiensis [12] = assay: Antifungal activity against Drechslera australiensis using 1 x 10^5 spore/100 uL assessed as 99.5% fungal killing of original inoculum after 72 hrs by microdilution method; assay type: functional
Bacillus cereus = assay: Antibacterial activity against Bacillus cereus using 1 x 10^4 CFU/ml inoculum after 24 hrs by microdilution method; assay type: functional
Bacillus subtilis = assay: Antibacterial activity against Bacillus subtilis using 1 x 10^4 CFU/ml inoculum after 24 hrs by microdilution method; assay type: functional
Bacillus thuringiensis = assay: Antibacterial activity against Bacillus thuringiensis using 1 x 10^4 CFU/ml inoculum after 24 hrs by microdilution method; assay type: functional
Staphylococcus aureus = assay: Antibacterial activity against Staphylococcus aureus using 1 x 10^4 CFU/ml inoculum after 24 hrs by microdilution method; assay type: functional
Escherichia coli = assay: Antibacterial activity against Escherichia coli using 1 x 10^4 CFU/ml inoculum after 24 hrs by microdilution method; assay type: functional
Pseudomonas aeruginosa = assay: Antibacterial activity against Pseudomonas aeruginosa using 1 x 10^4 CFU/ml inoculum after 24 hrs by microdilution method; assay type: functional
Salmonella typhi = assay: Antibacterial activity against Salmonella typhi using 1 x 10^4 CFU/ml inoculum after 24 hrs by microdilution method; assay type: functional, Salmonella enterica subsp. enterica serovar Typhi

Structure (SMILES)	MIC (Aspergillus niger [1]) [×10⁻² umol]	MIC (Aspergillus flavus [2]) [×10⁻² umol]	MIC (Aspergillus fumigatus [3]) [×10⁻² umol]	MIC (Trichoderma viride [4]) [×10⁻² umol]	MIC [5] [×10⁻² µmol]	MIC (Curvularia australiensis [6]) [×10⁻² umol]	MFC (Aspergillus niger [7]) [×10⁻² umol]	MFC (Aspergillus flavus [8]) [×10⁻² umol]	MFC (Aspergillus fumigatus [9]) [×10⁻² umol]	MFC (Trichoderma viride [10]) [×10⁻² umol]	MFC [11] [×10⁻² µmol]	MFC (Curvularia australiensis [12]) [×10⁻² umol]	MIC (Bacillus cereus) [×10⁻² umol]	MIC (Bacillus subtilis) [×10⁻² umol]	MIC (Bacillus thuringiensis) [×10⁻² umol]	MIC (Staphylococcus aureus) [×10⁻² umol]	MIC (Escherichia coli) [×10⁻² umol]	MIC (Pseudomonas aeruginosa) [×10⁻² umol]	MIC (Salmonella typhi) [×10⁻² umol]
C/C(=N\NC(=O)C1=C(O)c2ccccc2S(=O)(=O)N1)c1ccc(F)cc1F	76.6	76.4	69.8	72	69	72.3	160.3	168.7	118.2	139.6	138	145.7	7.8	8	8.2	28.1	29.2	30.6	33.2
C/C(=N\NC(=O)C1=C(O)c2ccccc2S(=O)(=O)N1)c1ccc(O)cc1	>100	>100	>100	>100	> 100	>100	>200	>200	>200	>200	> 200	>200	4.8	4.9	5	19	21.3	22.6	25.2
COc1cccc(/C(C)=N/NC(=O)C2=C(O)c3ccccc3S(=O)(=O)N2)c1	90.1	92.7	85.9	80.7	80	82	176.3	198.4	181.2	149.9	161	162.7	7.2	7.5	7.7	24.5	25.6	26.7	29.3
C/C(=N\NC(=O)C1=C(O)c2ccccc2S(=O)(=O)N1C)c1ccc(F)cc1F	76.5	76.3	69.6	72.1	68.4	72.1	143.6	149.4	140.1	143	130	144.2	7.5	7.8	8	27.6	28.9	30.5	33.1
COc1cccc(/C(C)=N/NC(=O)C2=C(O)c3ccccc3S(=O)(=O)N2C)c1	90.1	92.6	85.7	80.5	79.6	81.7	190	188.9	168.2	160.4	159	154.8	7	7.7	7.8	24.1	25.6	26.8	29.4
C/C(=N\NC(=O)C1=C(O)c2ccccc2S(=O)(=O)N1C)c1ccccc1O	>100	>100	>100	>100	> 100	>100	>200	>200	>200	>200	> 200	>200	4	4.2	4	17.7	19.6	20.2	22.3
